Assay outcomes (PubChem BioAssay)
B2AR ag: beta2AR agonists driving receptor internalization, primary screen, cell-based, FAP fluorogen, flow cytometry; actives 0.43% (n = 340,000); Am2.2-beta2AR cells; AID 504454, 2011; Beta-2 adrenergic receptor (Homo sapiens), P07550; response, % (no concentration beside the values);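 active = response above a set limit, near 3 SD of response in nonfluorescent compounds, cut at about 42% in these data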
Target sequence (P07550 whole entry, looked up): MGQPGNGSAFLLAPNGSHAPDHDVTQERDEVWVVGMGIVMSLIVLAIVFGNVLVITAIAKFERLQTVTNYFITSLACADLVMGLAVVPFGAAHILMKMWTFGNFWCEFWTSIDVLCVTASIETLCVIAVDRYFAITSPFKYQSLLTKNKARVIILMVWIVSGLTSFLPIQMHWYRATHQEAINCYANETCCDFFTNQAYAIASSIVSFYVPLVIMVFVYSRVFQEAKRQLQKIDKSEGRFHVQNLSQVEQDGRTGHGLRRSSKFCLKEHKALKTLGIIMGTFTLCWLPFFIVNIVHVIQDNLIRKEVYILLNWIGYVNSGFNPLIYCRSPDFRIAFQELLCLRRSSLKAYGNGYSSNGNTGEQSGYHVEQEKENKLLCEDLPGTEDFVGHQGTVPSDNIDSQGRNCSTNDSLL
UPR XBP1 act: activators of adaptive XBP1 UPR arm, primary screen, cell-based, CHO-XBP1 luciferase reporter, luminescence, uHTS; IRE1-XBP1 UPR activation; percent of tunicamycin response, DMSO as zero; activation, % at 20 µM; actives 0.33% (n = 330,000);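 active = versus positive control, 20 µM dose yields 30% or more activation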
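Test system: CHO-XBP1 luciferase reporter cells | Buffer or medium: Serum-containing F12 medium, 10% FBS | Schedule: 6 h compound exposure at 37 °C, 5% CO2 | Detection: Steady-Glo luciferase glow luminescence, 10 min after reagent addition | Read-out basis: Activation, % of tunicamycin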
Dynein transport: inhibitors of GR-EGFP nuclear translocation, primary screen, dynein cargo transport inhibitor project, imaging, high-content, 3617.4 mouse cells | test concentration mostly 20 µM; stimulated with dexamethasone, 1 µM; hits give low values | z-score, hits read low | actives 0.47% (n = 220,000) | AID 1381, 2008;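 active = plate z-score of nuclear minus cytoplasmic receptor signal below a set negative limit, without overly bright fluorescence or cell loss, cut at about -3.5 in these data, passing the limit was not always enough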;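 note: z-score of nuclear minus cytoplasmic ring GR-EGFP intensity difference per well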
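Buffer or medium: Induction medium lacking tetracycline, stripped serum | Also added: Dexamethasone agonist, 1.0 µM final, for 30 min | Timing: 48 h induction, 1 h compound, 30 min dex at 37 °C | Detection: Formaldehyde fixation, Hoechst nuclear stain, 10x automated fluorescence imaging | Measure: Nuclear versus cytoplasmic GR-EGFP signal, averaged per well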
CHOP UPR activ: activators of apoptotic CHOP UPR arm, primary screen, cell-based, CHO-CHOP luciferase reporter, luminescence, uHTS; UPR activation; percent of tunicamycin response over DMSO baseline; activation, % at 10 µM; actives 0.34% (n = 330,000);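 active = at 10 µM dose, activation of 40% or more, normalized to positive control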
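Assay system: CHO cells with stable CHOP pathway luciferase reporter; Buffer or medium: F12 plus 10% serum; Times: 16-18 h cell attachment, then 6 h compound exposure, 37 °C; Signal: luciferase luminescence; Read-out basis: percent activation relative to tunicamycin control; Control set: tunicamycin high control, DMSO low control.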
Mdm2 ligase inh: MDM2-luciferase reporter signal enhancers, primary screen, MDM2 E3 ligase inhibitor project, cell-based, luminescence, 1536-well. cell-based MDM2 ubiquitination luciferase reporter, 2 h; 0 = plate control, 100 = twice control, blank-subtracted. actives 0.11% (n = 210,000). E3 ubiquitin-protein ligase Mdm2 (Homo sapiens), Q00987. signal enhancement, % at 5 µM;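 active = signal enhancement of 30% or more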;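 note: luminescence tracks abundance of the self-degrading MDM2-luciferase fusion protein; higher signal means inhibition of MDM2 E3 ligase activity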
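Assay system: stable mammalian line carrying autodegrading MDM2–luciferase fusion reporter; Input: 2000 cells in each well; Compound dosing: single-point 5 µM; Schedule: 2 h compound exposure at 37 °C; Signal: SteadyLite luciferase luminescence after 15 min room-temperature reagent incubation; Evaluation: % luminescence enhancement versus blank-corrected plate control mean; Benchmarks: plate controls and plate blanks.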
Mdm2 MdmX PPI: inhibitors of human Mdm2-MdmX association, primary screen, cell-based, luminescence, split luciferase, SaOS-2, uHTS; Protein Mdm4 (Homo sapiens) + E3 ubiquitin-protein ligase Mdm2 (Homo sapiens), …; SaOS-2 split-luciferase Mdm2/MdmX complementation; inhibition, % at 8 µM; actives 3% (n = 330,000); AID 485346, 2010;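 active = inhibition of at least 50% at 8 µM in the primary screen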
UPR CHOP confirm: activators of apoptotic CHOP UPR arm, confirmation, cell-based, CHO-CHOP luciferase reporter, single concentration. shares compounds with CHOP UPR activ. actives 64% (n = 1,000). activation, % at 10 µM. CHO-CHOP cells, CHOP-luciferase reporter luminescence; percent of tunicamycin response, DMSO as zero; in the data active = activation above about 33%
XBP1 UPR conf: IRE1-XBP1 UPR arm activators, confirmation, cell-based, CHO-XBP1 luciferase reporter, luminescence, single concentration. shares compounds with UPR XBP1 act. activation, % at 20 µM. actives 63% (n = 1,000). AID 485299, 2010;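 active = reporter signal at least 30% of the positive control's activation in two or more of four replicate wells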
Large screens that a line does not name were inactive (follow-up assays come after a bar, where shown). Hits are enriched below; roughly 3.7% of the tested compounds scored in any of these assays.

O=C1N/C(=C/c2ccc(N3CCCC3)cc2)C(=O)N1c1ccccc1	none
Cc1cc(Br)c(NC(=O)COC(=O)C2CCCCC2)c(Br)c1	none (no result: Dynein transport, Mdm2 ligase inh)
O=C(NCCc1ccc(O)c(O)c1)C1COc2ccccc2O1 (stereo unspecified)	UPR XBP1 act 50, CHOP UPR activ 64 (no result: Dynein transport, Mdm2 ligase inh) | UPR CHOP confirm inactive | XBP1 UPR conf 46
COc1ccc(OC)c(NC(=O)c2ccc3c(=O)n(CCc4ccccc4)c(=S)[nH]c3c2)c1	UPR XBP1 act 36, CHOP UPR activ 46 | UPR CHOP confirm inactive | XBP1 UPR conf inactive
COc1cc(C(=O)Oc2ccc3c(c2)OCC3=O)cc(OC)c1OC	UPR XBP1 act 43, CHOP UPR activ 46 | UPR CHOP confirm inactive | XBP1 UPR conf inactive
CCn1cc(C(=O)NC(=S)Nc2sc3c(c2C(=O)OC)CCCCCC3)cn1	UPR XBP1 act 60, CHOP UPR activ 71 | UPR CHOP confirm 35 | XBP1 UPR conf 57
O=C(O)CCSc1ccccn1	none
COc1ccc(N=c2oc3c(OC)cccc3cc2C(=O)NCc2ccco2)cc1OC	UPR XBP1 act 45, CHOP UPR activ 76 | UPR CHOP confirm 45 | XBP1 UPR conf inactive
Cc1ccc(-c2nc(N/N=C/c3cccnc3)c3ccccc3n2)cc1	none
CCN(CC)S(=O)(=O)c1ccc(N/N=C(\C)c2ccc3c(c2)OCO3)c([N+](=O)[O-])c1	UPR XBP1 act 211, CHOP UPR activ 155 | UPR CHOP confirm 63 | XBP1 UPR conf 155
COc1ccc(/C=C/c2nc3cc(-c4ccccc4)ccc3o2)cc1O	UPR XBP1 act 39, CHOP UPR activ 45 | UPR CHOP confirm 50 | XBP1 UPR conf 29
O=C(N/N=C/c1ccc(O)c(O)c1)c1ccc(CSc2cccc3cccnc23)cc1	UPR XBP1 act 51, CHOP UPR activ 106 | UPR CHOP confirm inactive | XBP1 UPR conf 54
Cc1[nH]c2ccccc2c1CN1CCC(Cc2ccccc2)CC1	UPR XBP1 act 33, CHOP UPR activ 46 | UPR CHOP confirm 47 | XBP1 UPR conf inactive
COc1ccc(S(=O)(=O)N(C)C[C@H]2Oc3c(NC(=O)Nc4c(C)noc4C)cccc3C(=O)N([C@@H](C)CO)C[C@H]2C)cc1	none (no result: Dynein transport, Mdm2 ligase inh)
CC1=C(CC/C(C)=N/NC(N)=S)C(C)(C)CCC1	UPR XBP1 act 58, CHOP UPR activ 151 (no result: Mdm2 ligase inh) | UPR CHOP confirm 48 | XBP1 UPR conf 55
CCC(=O)N1CCc2cc(S(=O)(=O)N3CCN(c4cc(Cl)ccc4C)CC3)ccc21	none (no result: Dynein transport, Mdm2 ligase inh)
Oc1ccc(/C=N/Nc2ncnc3c2ncn3Cc2ccccc2)cc1O	UPR XBP1 act 136, CHOP UPR activ 223 | UPR CHOP confirm 67 | XBP1 UPR conf 76
COc1ccc(-c2cn3c(C)c(C(=O)Nc4ccncc4)sc3n2)cc1	none
CCOc1ccc(NC(=S)NC(=O)/C=C/c2ccc(OC)c(OC)c2)c([N+](=O)[O-])c1	UPR XBP1 act 168, CHOP UPR activ 61 (no result: B2AR ag) | UPR CHOP confirm 49 | XBP1 UPR conf 251
Cc1ccc(-c2nc(N/N=C/c3cccc([N+](=O)[O-])c3)c3ccccc3n2)cc1	UPR XBP1 act 194, CHOP UPR activ 165 | UPR CHOP confirm 89 | XBP1 UPR conf 223
Cn1c(N)c(NC(=S)NC2CCCCC2)c(=O)n(C)c1=O	none (no result: UPR XBP1 act, Dynein transport, CHOP UPR activ, Mdm2 ligase inh, Mdm2 MdmX PPI)
Cc1ccc(-n2nc3cc(C)c(NC(=S)NC(=O)/C=C/c4ccco4)cc3n2)cc1	UPR XBP1 act 56, CHOP UPR activ 65 | UPR CHOP confirm 128 | XBP1 UPR conf 114
Oc1ccc(/C=N/Nc2cc(N3CCOCC3)nc(N3CCOCC3)n2)cc1O	UPR XBP1 act 59, CHOP UPR activ 268 | UPR CHOP confirm 100 | XBP1 UPR conf 42
COc1ccc(CC(=O)OCN2C(=O)c3ccccc3C2=O)cc1OC	none (no result: Dynein transport, Mdm2 ligase inh)
CCOC(=O)CSC1=NC(=O)/C(=C\c2ccc(OC(C)=O)cc2)S1	none
Cc1[nH]c2ccccc2c(=O)c1CN1CCCCC1	none
O=C(O)c1ccc(N2C(=O)/C(=C/c3ccc(-c4ccc([N+](=O)[O-])cc4)o3)C=C2c2ccccc2)cc1	UPR XBP1 act 57, CHOP UPR activ 44 | UPR CHOP confirm inactive | XBP1 UPR conf 80
CC1CCCCC1N1CN=C(Nc2nc3ccccc3s2)NC1 (stereo unspecified)	UPR XBP1 act 90, CHOP UPR activ 46 | UPR CHOP confirm 86 | XBP1 UPR conf 99
O=C(O)c1cc(=O)[nH]c2ccccc12	none (no result: UPR XBP1 act, Dynein transport, CHOP UPR activ, Mdm2 ligase inh, Mdm2 MdmX PPI)
N#Cc1ccc(-c2ccccc2)nc1SCC(=O)c1cccc(Cl)c1	none
OCCNc1nc(Nc2cccc(O)c2)nc2ccccc12	none (no result: Mdm2 ligase inh)
O=C(Nc1cc(S(=O)(=O)N2CCOCC2)ccc1N1CCCC1)c1ccc(Cl)cc1	none (no result: Dynein transport, Mdm2 ligase inh)
O=C1c2ccccc2-n2c1nc1ccccc1c2=O	UPR XBP1 act 34, CHOP UPR activ 77 | UPR CHOP confirm inactive | XBP1 UPR conf inactive
Cc1cc(C)c2c(=O)n(CC(=O)Nc3ccc(Br)c(C)c3)sc2n1	none
CC(OC(=O)c1cc(=O)[nH]c2ccccc12)C(=O)Nc1ccccc1F (stereo unspecified)	none (no result: Dynein transport, Mdm2 ligase inh)
CCN(CC(=O)Nc1c(F)cccc1F)C(=O)c1ccc(C)c(S(=O)(=O)N2CCCCC2)c1	none (no result: Dynein transport, Mdm2 ligase inh)
COc1ccc(OCc2ccc(/C=N\NC(=O)c3sccc3C)o2)cc1	none (no result: Dynein transport, Mdm2 ligase inh)
Cc1noc(NS(=O)(=O)c2ccc(NC(=O)c3cc(F)c(F)c(F)c3F)cc2)c1C	none (no result: Dynein transport, Mdm2 ligase inh)
CN1CCN(CC(=O)N2N=C(c3cccs3)CC2c2ccco2)CC1 (stereo unspecified)	none
O=C1S/C(=C\C=C\c2ccco2)C(=O)N1c1ccc(O)cc1	UPR XBP1 act 37, CHOP UPR activ 168 | UPR CHOP confirm inactive | XBP1 UPR conf inactive
